# Assay outcomes: PubChem, several laboratories
# The list is not random: actives were taken first. Their share in the collection is about 2.6%.
# SENP8 block-1: inhibitors of human SENP8 protease; inhibition, % at 10 µM; purified SENP8, Z-RLRGG-aminoluciferin cleavage, luminescence; Q96LD8; AID 2540; hit rate 1.2% among 330,000; in the data active = inhibition above about 50%
# SENP8 block-2: SENP8 (human) protease inhibition | Q96LD8 | recombinant SENP8, Nedd8 substrate fluorescence | inhibition, % at 20 µM | hit rate 0.64% among 360,000 | AID 602440; in the data active = inhibition mostly above about 40%, no sharp cut-off; inactive = mostly below about 27%
# SENP1 FRET inh: blocks the human SENP1 SUMO protease catalytic domain; recombinant SENP1 catalytic domain, CyPet-SUMO1-YPet FRET cleavage; inhibition, % at 10 µM; hit rate 0.21% among 360,000; AID 624204;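 active = inhibition at least 30% at 10 µM, raw YFP signal under a set limit, fluorescence ratio 0.5 to 1.5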;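 note: 0% = enzyme with DMSO and 100% = no enzyme wells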
# Target sequence (Q9P0U3 419-644 limits assumed): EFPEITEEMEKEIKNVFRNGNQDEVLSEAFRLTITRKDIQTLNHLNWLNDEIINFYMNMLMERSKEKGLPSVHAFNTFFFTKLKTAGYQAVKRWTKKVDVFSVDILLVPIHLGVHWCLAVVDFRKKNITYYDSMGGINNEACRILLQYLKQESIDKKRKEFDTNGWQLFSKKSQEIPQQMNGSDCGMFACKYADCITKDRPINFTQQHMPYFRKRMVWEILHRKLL
#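 System: Recombinant human SENP1 catalytic domain, His6-tagged | Incubation: Enzyme reaction for 50 min at room temperature, dark | Medium: Tris pH 8 with BME, BSA, NP40 and catalase | Also added: 25 nM SUMO1 FRET substrate | Compound: 10 µM single point, 0.5% DMSO | Measured by: FRET fluorescence in CFP and YFP emission channels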
# SENP6 block: SENP6 protease inhibition; Q9GZR1; Recombinant SENP6 catalytic domain, aminoluciferin luminescence; inhibition, % at 10 µM; hit rate 1.8% among 330,000; AID 2599;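 active = inhibition above about 50% at the single tested dose, limit read from the data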;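 note: plate controls were DMSO wells with enzyme for no effect and DMSO wells lacking enzyme for full effect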
# Target sequence (Q9GZR1 628-1112 limits assumed): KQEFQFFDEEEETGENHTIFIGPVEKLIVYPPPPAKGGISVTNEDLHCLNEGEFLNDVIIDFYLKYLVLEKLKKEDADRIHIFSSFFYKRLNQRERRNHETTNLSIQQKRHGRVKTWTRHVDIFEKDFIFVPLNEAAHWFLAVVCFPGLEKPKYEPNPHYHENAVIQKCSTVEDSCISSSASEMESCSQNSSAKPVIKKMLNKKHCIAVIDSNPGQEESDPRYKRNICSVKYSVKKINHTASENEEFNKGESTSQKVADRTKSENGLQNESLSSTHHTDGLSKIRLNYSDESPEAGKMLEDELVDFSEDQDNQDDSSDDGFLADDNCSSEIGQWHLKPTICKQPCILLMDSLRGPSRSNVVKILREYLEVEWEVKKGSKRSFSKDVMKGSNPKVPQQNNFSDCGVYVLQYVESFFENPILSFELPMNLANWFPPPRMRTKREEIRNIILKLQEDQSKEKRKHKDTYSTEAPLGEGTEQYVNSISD
# SENP7 inh: blocks the human protease SENP7 | Q9BQF6 | recombinant SENP7, Z-RLRGG-aminoluciferin luminescence, 40 min | inhibition, % at 5 µM | hit rate 1.5% among 330,000 | AID 434973;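 active = inhibition above about 50% at the single test dose, limit read from the data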;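 note: plate controls were DMSO with enzyme for no effect and no enzyme buffer wells for full effect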
# Platelet DG rel: platelet dense granule release activity | human platelet-rich plasma, SFLLRN dense granule ATP release, luminescence | inhibition, %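 (compounds screened at 7.5 µM in platelet-rich plasma)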 | hit rate 0.22% among 300,000 | AID 1663;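 active = mean replicate score, as percent of positive control, at or above 50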
# SENP8 confirm: confirmation of human SENP8 protease inhibitors. Recombinant SENP8, Z-RLRGG-aminoluciferin luminescence, 60 min. AID 488912. hit rate 40% among 6,200. inhibition, % at 12.5 µM. shares compounds with SENP7 inh;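 active = mean inhibition across replicates above about 50%, limit read from the data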
# SENP6 confirm: confirmation of human SENP6 protease inhibitors; shares compounds with SENP7 inh; recombinant SENP6, Z-RLRGG-aminoluciferin luminescence; inhibition, % at 12.5 µM; hit rate 58% among 6,200
# SENP7 confirm: human SENP7 inhibition, confirmed | recombinant SENP7, Z-RLRGG-aminoluciferin luminescence, 40 min | hit rate 69% among 6,200 | inhibition, % at 12.5 µM | shares compounds with SENP7 inh
# Casp3 select: caspase-3 inhibition (SENP selectivity assay); shares compounds with SENP7 inh; purified caspase-3, Z-DEVD-aminoluciferin luminescence, 60 min; inhibition, % at 12.5 µM; hit rate 60% among 6,200;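 active = mean inhibition above about 50%, limit read from the data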;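 note: plate controls were enzyme with DMSO for no effect and wells without caspase-3 for full effect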
# Luc interf: luminescence interference (SENP counter-screen); shares compounds with SENP7 inh; hit rate 39% among 6,200; AID 488919; inhibition, % at 12.5 µM; Pre-incubated SENP8/Z-RLRGG-aminoluciferin, luciferase luminescence interference;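 active = mean inhibition above about 50% when retested at one dose, limit read from the data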;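 note: plate controls were DMSO wells with completed reaction for no effect and substrate without enzyme for full effect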
# Numbers without * were called inactive; . = no result given.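 Rule for the calls, unless noted: active = mean inhibition above about 50% in the one-dose retest (limit read from the data); inactive = the rest.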
SMILES,SENP8 block-1,SENP8 block-2,SENP1 FRET inh,SENP6 block,SENP7 inh,Platelet DG rel,SENP8 confirm,SENP6 confirm,SENP7 confirm,Casp3 select,Luc interf
O=C(Nc1ncc([N+](=O)[O-])s1)c1ccco1,91.5*,16.0,-39.0,91.6*,92.1*,13.3,93.1*,93.2*,101.5*,97.6*,66.1*
COC(=O)c1ccc(COc2ccccc2/C=C/C(=O)c2ccc(OCC(=O)O)cc2)cc1,31.4,16.7,-0.3,55.4*,5.3,7.3,16.3,10.2,29.8,27.0,48.6
CCCc1ccc(OC(=O)c2cccs2)cc1,-3.8,15.6,2.7,32.1,41.6,0.1,.,.,.,.,.
COc1ccc(-n2sc3ccc(F)cc3c2=O)cc1,91.4*,20.8,-0.4,91.0*,79.2*,.,95.5*,95.2*,101.6*,96.1*,92.2*
CCOC(=O)CN(C(=O)COC(=O)C1=NNC(=O)CC1)c1ccc(F)cc1,1.6,-4.1,4.5,12.2,10.5,.,.,.,.,.,.
O=C(OCC(=O)N1CCc2ccccc21)c1ccccc1[N+](=O)[O-],85.8*,4.4,1.3,86.6*,91.3*,.,93.8*,94.3*,101.7*,94.9*,74.5*
CC12CCC3c4ccc(O)cc4CCC3C1CC(=NO)C2O (stereo not given),.,5.7,-0.4,.,.,.,.,.,.,.,.
NC(=O)c1ccccc1NC(=O)c1ccc2ccccc2c1,78.8*,0.5,1.4,95.5*,90.5*,7.3,50.9*,82.1*,98.3*,81.1*,58.8*
COc1ccc(CN2CCN(S(=O)(=O)c3ccc(NC(C)=O)cc3)CC2)c(OC)c1OC,-1.5,9.7,0.5,4.3,9.4,1.4,.,.,.,.,.
Nc1nc(-c2ccc3ccccc3c2)cs1,68.6*,-255.3,0.7,33.2,73.8*,8.2,0.1,83.1*,96.8*,64.0*,84.3*
O=C(Nc1ccc(Cl)cn1)c1cccc(F)c1,73.3*,16.9,1.8,90.8*,89.3*,3.0,82.6*,84.6*,96.6*,91.6*,80.6*
c1c2c(cc3sc(N4CCOCC4)nc13)OCO2,76.2*,-2.1,-57.0,59.9*,89.3*,22.6,85.3*,85.5*,98.6*,94.9*,87.8*
CN(CC(=O)Nc1ccccc1Br)C(=O)CN1CCN(c2ccccc2Cl)CC1,2.5,6.9,1.5,3.9,2.3,.,.,.,.,.,.
CCOC(=O)c1ccc(NCc2nc3ccccc3[nH]2)cc1,85.3*,-46.2,-18.7,93.1*,58.1*,-1.2,67.1*,61.4*,82.9*,68.5*,71.3*
OC1CNc2c(ccc3ccccc23)C1 (stereo not given),.,-446.6,-3.6,.,.,.,.,.,.,.,.
Cc1cccc(/C(N)=N/OC(=O)c2ccc(Br)o2)c1,70.2*,12.3,-1.2,80.1*,78.5*,5.1,53.4*,77.3*,93.8*,86.3*,30.8
CCOc1ccccc1NC(=O)Nc1ccc2c(c1)OCO2,72.1*,-0.8,-1.0,86.1*,85.3*,4.2,4.0,81.3*,96.7*,79.1*,79.2*
O=c1c(-c2ccc(Br)cc2)coc2c(CN3CCOCC3)c(O)ccc12,0.5,-396.1,-1.0,13.5,30.4,-9.9,.,.,.,.,.
COC1(NC(=O)c2ccccc2)C(C)=CC(=O)C=C1C,-0.7,9.3,-0.4,-9.3,-3.5,3.4,.,.,.,.,.
O=C1CCCCC1Nc1ccc(Br)cc1 (stereo not given),.,22.4,4.5,.,.,.,.,.,.,.,.
CCOc1ccc(OCc2ccc(C(=O)NN=Cc3ccc[nH]3)cc2)cc1,71.3*,-337.6,0.2,92.6*,92.7*,.,-0.7,-0.5,2.6,16.2,28.7
CN1N=C(/C=C/c2ccccc2)CCC1=O,60.9*,4.9,0.8,68.6*,72.7*,17.5,60.5*,63.2*,91.6*,88.9*,67.6*
COc1ccc(C(=O)/C=C/c2ccccc2F)c(OC(=O)c2ccc([N+](=O)[O-])cc2)c1,27.7,25.0,3.5,60.4*,-8.3,-0.8,13.0,9.7,-6.5,8.0,3.9
Cc1c(C(=O)N(C)CCCCN2CCOCC2)oc2c(F)cccc12,-5.4,16.0,-1.0,3.8,-0.7,-8.4,.,.,.,.,.
COc1ccc(C(=O)N/N=C/c2c(C)[nH]c(=O)[nH]c2=O)cc1,2.3,6.1,1.0,-2.5,-1.0,-1.7,.,.,.,.,.
SMILES,SENP8 block-1,SENP8 block-2,SENP1 FRET inh,SENP6 block,SENP7 inh,Platelet DG rel,SENP8 confirm,SENP6 confirm,SENP7 confirm,Casp3 select,Luc interf
Cc1ccc(C(=O)Nc2ccc3ccccc3n2)cc1,79.9*,10.9,0.6,86.3*,86.0*,2.8,88.4*,87.5*,96.7*,82.2*,77.1*
COCCCN(CC(=O)Nc1ccc(N2CCOCC2)cc1)S(=O)(=O)c1ccccc1,6.0,7.2,-0.2,-3.1,-4.7,-9.5,.,.,.,.,.
COc1ccc(-c2csc(NC(=O)C3CC(=O)N(Cc4ccccc4)C3)n2)cc1OC (stereo not given),-10.2,-30.4,-0.3,-9.8,-3.0,-4.1,.,.,.,.,.
Cc1onc(C(=O)Nc2ccc(OC(F)(F)F)cc2)c1[N+](=O)[O-],0.9,4.0,5.5,-5.7,5.7,6.7,.,.,.,.,.
CC1(C(=O)Nc2ccc(F)cc2F)CCN1C(=O)CCC1CCCC1 (stereo not given),.,8.2,1.5,.,.,.,.,.,.,.,.
O=[N+]([O-])c1ccc(N2CCCC2)cc1NCc1ccccc1,1.1,35.6,1.7,-1.6,1.1,-22.8,.,.,.,.,.
Nc1nc2ccccc2n1C(=O)c1ccc(F)cc1,77.8*,6.0,0.5,93.0*,94.1*,11.6,60.0*,82.6*,96.8*,92.1*,38.3
CCOC(=O)C1(C)CCCN(C(=O)c2ccccc2C(F)(F)F)C1 (stereo not given),.,11.3,2.1,.,.,.,.,.,.,.,.
COC(=O)c1ccc(OS(=O)(=O)N(C)C)cc1,-7.0,8.1,0.7,-5.0,-0.2,1.9,.,.,.,.,.
COc1ccccc1NC(=O)c1ccc[n+]([O-])c1,-0.8,4.1,1.6,-20.3,-5.0,1.8,.,.,.,.,.
CC(=O)COC(=O)C1=NN(c2ccccc2)C(=O)CC1,-4.4,15.0,-1.2,-4.5,3.2,-2.1,.,.,.,.,.
